# Data reported in ChEMBL document CHEMBL4266037, “Discovery and Characterization of Cyclotides from Rinorea Species” (J Nat Prod, 2018).
# Positions of bridges follow the written chain, without caps; N, C: chain ends. Residues, ends and D or L forms follow the SMILES beside them.
# Legend:
# HUVEC [1] = assay: Cytotoxicity against HUVEC after 24 hrs by MTT assay; type: cell-based; conditions: Homo sapiens
# Procedure, shortened: (§1)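 Cells seeded at 3 × 10^3 per well and grown 24 h at 37 °C in 5% CO2. Media: HUVEC in 10% FBS/EBM-2 with supplements; HFF-1 in 15% FBS/DMEM; HT-29 and MDA-MB-231 in 10% FBS/DMEM; MM96L in 10% FBS/RPMI with 2 mM L-glutamine and 1 mM pyruvate. Switched to serum-free medium, then paclitaxel 0.00075–10 μM for 24 or 48 h. MTT added 3 h, formazan taken up in DMSO, A600. Triplicate; IC50 from sigmoidal fit.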
# HFF-1 [2] = assay: Cytotoxicity against human HFF1 after 24 hrs by MTT assay; type: cell-based; conditions: HFF-1, 24 h; procedure, shortened: as §1
# MM96L [3] = assay: Cytotoxicity against human MM96L after 24 hrs by MTT assay; type: functional, cell-based; procedure, shortened: as §1
# MDA-MB-231 [4] = assay: Cytotoxicity against human MDA-MB-231 after 24 hrs by MTT assay; type: functional, cell-based; conditions: MDA-MB-231, 24 h; procedure, shortened: as §1
# Erythrocyte = assay: Hemolytic activity against human RBC after 1 hr; type: ADME, cell-based
# Procedure, shortened: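 Human red blood cells exposed to test peptides at 0.003–10 μM, with melittin at 0.15–20 μM as the lysis positive control. IC50 given as mean ± SD of three biological replicates.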
# HT-29 [5] = assay: Cytotoxicity against human HT-29 after 24 hrs by MTT assay; type: functional, cell-based; conditions: HT-29, 24 h; procedure, shortened: as §1
# HUVEC [6] = assay: Cytotoxicity against HUVEC after 48 hrs by MTT assay; type: cell-based; conditions: Homo sapiens; procedure, shortened: as §1
# HFF-1 [7] = assay: Cytotoxicity against human HFF1 after 48 hrs by MTT assay; type: cell-based; conditions: HFF-1, 48 h; procedure, shortened: as §1
# MM96L [8] = assay: Cytotoxicity against human MM96L after 48 hrs by MTT assay; type: functional, cell-based; procedure, shortened: as §1
# HT-29 [9] = assay: Cytotoxicity against human HT-29 after 48 hrs by MTT assay; type: functional, cell-based; conditions: HT-29, 48 h; procedure, shortened: as §1
# MDA-MB-231 [10] = assay: cells; conditions: Homo sapiens, MDA-MB-231, 48 h
IC50 (MDA-MB-231 [10]) [µM],Structure (SMILES),IC50 (HUVEC [1]) [µM],IC50 (HFF-1 [2]) [µM],IC50 (MM96L [3]) [µM],IC50 (MDA-MB-231 [4]) [µM],IC50 (Erythrocyte) [µM],IC50 (HT-29 [5]) [µM],IC50 (HUVEC [6]) [µM],IC50 (HFF-1 [7]) [µM],IC50 (MM96L [8]) [µM],IC50 (HT-29 [9]) [µM]
,"CC[C@H](C)[C@@H]1NC(=O)[C@@H]2CCCN2C(=O)[C@H](CC(C)C)NC(=O)CNC(=O)[C@H](CC(N)=O)NC(=O)[C@H](CCCCN)NC(=O)[C@H](Cc2ccc(O)cc2)NC(=O)[C@@H]2CSSC[C@@H]3NC(=O)[C@H](CCCCN)NC(=O)CNC(=O)[C@H](CC(C)C)NC(=O)[C@H](CC(C)C)NC(=O)[C@@H]4CSSC[C@H](NC(=O)[C@H](CO)NC(=O)[C@H](CSSC[C@H](NC1=O)C(=O)NCC(=O)N[C@@H](CCC(=O)O)C(=O)N[C@@H]([C@@H](C)O)C(=O)N4)NC(=O)CNC(=O)[C@@H]1CCCN1C(=O)[C@H]([C@@H](C)O)NC(=O)[C@H](Cc1ccc(O)cc1)NC3=O)C(=O)N[C@@H](CCCNC(=N)N)C(=O)N[C@@H](CCCNC(=N)N)C(=O)N1CCC[C@H]1C(=O)N[C@@H](C(C)C)C(=O)N2 (cyclo(CGETCLLGKCYTPGCSCRRPVCYKNGLPI); disulfide 1-15, 5-17, 10-22)",2.6,1.9,1.1,2.3,> 10,,,,,
,CC[C@H](C)[C@@H]1NC(=O)[C@H](Cc2ccc(O)cc2)NC(=O)[C@H](CO)NC(=O)C(N)C(=O)[C@H](CC(N)=O)NC(=O)[C@H](CCCCN)NC(=O)[C@H](CCCCN)NC(=O)[C@@H]2CSSC[C@@H]3NC(=O)[C@H](CCCCN)NC(=O)CNC(=O)[C@H](CCC(N)=O)NC(=O)[C@H](C(C)C)NC(=O)[C@@H]4CSSC[C@H](NC(=O)[C@H]([C@@H](C)O)NC(=O)[C@H](CSSC[C@H](NC1=O)C(=O)NCC(=O)N[C@@H](CCC(=O)O)C(=O)N[C@@H]([C@@H](C)O)C(=O)N4)NC(=O)CNC(=O)[C@@H]1CCCN1C(=O)[C@H]([C@@H](C)O)NC(=O)[C@H](Cc1ccc(O)cc1)NC3=O)C(=O)N[C@@H](CO)C(=O)N[C@@H](Cc1c[nH]c3ccccc13)C(=O)N1CCC[C@H]1C(=O)N[C@@H]([C@@H](C)CC)C(=O)N2 (stereo partly drawn),1.6,2.1,1.3,0.95,> 10,5.9,,,,
,"CC[C@H](C)[C@@H]1NC(=O)[C@@H]2CCCN2C(=O)[C@H](CCCCN)NC(=O)CNC(=O)[C@H](CC(N)=O)NC(=O)[C@H](CCCCN)NC(=O)[C@H](Cc2ccc(O)cc2)NC(=O)[C@H](CS)NC(=O)[C@H](CC(C)C)NC(=O)[C@H](C(C)C)NC(=O)[C@H](CCCNC(=N)N)NC(=O)[C@H](CCCCN)NC(=O)CNC(=O)[C@@H]2CSSC[C@@H]3NC(=O)[C@H]([C@@H](C)O)NC(=O)[C@H](CCC(=O)O)NC(=O)CNC(=O)[C@H](CSSC[C@H](NC(=O)CNC(=O)[C@@H]4CCCN4C(=O)[C@H]([C@@H](C)O)NC(=O)[C@H](Cc4ccc(O)cc4)NC(=O)[C@H](CS)NC(=O)[C@H](CCCCN)NC(=O)CNC(=O)[C@H](CC(C)C)NC(=O)[C@H](CC(C)C)NC3=O)C(=O)N[C@@H]([C@@H](C)O)C(=O)N2)NC1=O (cyclo(CGETCLLGKCYTPGCTCGKRVLCYKNGKPI); disulfide 1-15, 5-17)",2.8,1.7,0.93,4.4,,,,,,
,CC[C@H](C)[C@H](NC(=O)CN)C(=O)NCC(=O)N[C@@H](C)C(=O)N[C@H](C(=O)N[C@@H](CC(C)C)C(=O)N[C@@H](CCCCN)C(=O)N[C@H](C(=O)N[C@@H](CC(C)C)C(=O)N[C@H](C(=O)N[C@H](C(=O)NCC(=O)N[C@@H](CC(C)C)C(=O)N1CCC[C@H]1C(=O)N[C@@H](C)C(=O)N[C@@H](CC(C)C)C(=O)N[C@H](C(=O)N[C@@H](CO)C(=O)N[C@@H](Cc1c[nH]c2ccccc12)C(=O)N[C@H](C(=O)N[C@@H](CCCCN)C(=O)N[C@@H](CCCNC(=N)N)C(=O)N[C@@H](CCCCN)C(=O)N[C@@H](CCCNC(=N)N)C(=O)N[C@@H](CCC(N)=O)C(=O)N[C@@H](CCC(N)=O)C(N)=O)[C@@H](C)CC)[C@@H](C)CC)[C@@H](C)O)[C@@H](C)O)C(C)C)C(C)C [MELITTIN],,,,,0.96,,,,,
,"CC[C@H](C)[C@@H]1NC(=O)[C@H](C)NC(=O)[C@H](CO)NC(=O)[C@H](CO)NC(=O)[C@H]([C@@H](C)CC)NC(=O)[C@@H]2CSSC[C@@H]3NC(=O)[C@H](C(C)C)NC(=O)[C@H](CCCCN)NC(=O)[C@H](CO)NC(=O)[C@H](CCCCN)NC(=O)[C@@H]4CSSC[C@H](NC(=O)[C@H](CO)NC(=O)[C@H](CCC(=O)O)NC(=O)CNC(=O)[C@H](CSSC[C@H](NC(=O)CNC1=O)C(=O)N[C@@H](CO)C(=O)N4)NC(=O)[C@@H]1CCCN1C(=O)[C@H]([C@@H](C)CC)NC(=O)CNC(=O)[C@H](CC(N)=O)NC(=O)[C@H](CCCNC(=N)N)NC(=O)[C@H](Cc1ccc(O)cc1)NC3=O)C(=O)N[C@@H](C(C)C)C(=O)N[C@@H](Cc1c[nH]c3ccccc13)C(=O)N[C@@H]([C@@H](C)CC)C(=O)N1CCC[C@H]1C(=O)N2 (cyclo(AIGCSCKSKVCYRNGIPCGESCVWIPCISS); disulfide 4-18, 6-22, 11-27)",0.35,1.3,0.65,1.5,36,0.87,,,,
,"CC[C@H](C)[C@@H]1NC(=O)[C@@H]2CCCN2C(=O)[C@H](CC(C)C)NC(=O)CNC(=O)[C@H](CC(N)=O)NC(=O)[C@H](CCCCN)NC(=O)[C@H](Cc2ccc(O)cc2)NC(=O)[C@@H]2CSSC[C@@H]3NC(=O)[C@H](CCCCN)NC(=O)CNC(=O)[C@H](Cc4ccccc4)NC(=O)[C@H](C(C)C)NC(=O)[C@@H]4CSSC[C@H](NC(=O)[C@H](CO)NC(=O)[C@H](CSSC[C@H](NC1=O)C(=O)NCC(=O)N[C@@H](CCC(=O)O)C(=O)N[C@@H]([C@@H](C)O)C(=O)N4)NC(=O)CNC(=O)[C@@H]1CCCN1C(=O)[C@H]([C@@H](C)O)NC(=O)[C@H](CC(N)=O)NC3=O)C(=O)N[C@@H](CCCNC(=N)N)C(=O)N[C@@H](CCCNC(=N)N)C(=O)N1CCC[C@H]1C(=O)N[C@@H]([C@@H](C)CC)C(=O)N2 (cyclo(CGETCVFGKCNTPGCSCRRPICYKNGLPI); disulfide 1-15, 5-17, 10-22)",> 3,> 3,> 3,> 10,> 10,> 10,,,,
0.001,CC(=O)O[C@H]1C(=O)[C@@]2(C)[C@H]([C@H](OC(=O)c3ccccc3)[C@]3(O)C[C@H](OC(=O)[C@H](O)[C@@H](NC(=O)c4ccccc4)c4ccccc4)C(C)=C1C3(C)C)[C@]1(OC(C)=O)CO[C@@H]1C[C@@H]2O [PACLITAXEL],> 10,> 10,> 10,0.2,,0.07,> 10,> 10,> 10,0.01
